Experiment [1] concerns KB. The experiment is described as follows: Cytotoxicity in vitro expressed as 50% reduction in cell number after a 3-day incubation, in human epidermoid carcinoma KB cell line. The class given is functional, cell-based. To be noted: 72 h. An outline of the steps: (§1)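 Cell lines adapted to antibiotic-free RPMI-1640 with 10% fetal calf serum; ca. 1×10^5 cells per well, overnight stabilization, then serial dilutions added, quadruplicate per concentration; medium-only controls. After 3-4 days, MTT added and incubated overnight; formazan dissolved in DMSO, absorbance at 570 nm. EC50 calculated from two data points bracketing 50% growth inhibition. Actinomycin as positive control.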

Experiment [2] relates to RPMI-7951. The experiment is described as follows: Cytotoxicity in vitro expressed as 50% reduction in cell number after a 3-day incubation, in human melanoma RPMI-7951 cell line. The class given is functional, cell-based. To be noted: RPMI-7951, 72 h. An outline of the steps:
as §1

The subject of experiment [3] is HCT-8. The experiment is described as follows: Cytotoxicity in vitro expressed as 50% reduction in cell number after a 3-day incubation, in human ileocecal carcinoma HCT-8 cell line. The class given is functional, cell-based. To be noted: HCT-8, 72 h. An outline of the steps: as §1
Experiment [4] has as its system L1210 (1565). The experiment is described as follows: Cytotoxicity in vitro expressed as 50% reduction in cell number after a 3-day incubation, in murine leukemia L-1210 cell line. The class given is functional, cell-based. To be noted: Mus musculus, 72 h. In short, it runs like this: as §1
The test system of experiment [5] is P388. The experiment is described as follows: Cytotoxicity in vitro expressed as 50% reduction in cell number after a 3-day incubation, in murine leukemia P-388 cell line. The experiment is classed as functional, cell-based. To be noted: Mus musculus, P388, 72 h. An outline of the steps:
as §1

For experiment [6], the system named is A549. The experiment is described as follows: Cytotoxicity in vitro expressed as 50% reduction in cell number after a 3-day incubation, in human lung carcinoma A-549 cell line. The class given is functional, cell-based. To be noted: A549, 72 h. In short, it runs like this: as §1
Experiment [7] concerns the target Tubulin beta chain (Bos taurus, UniProt Q6B856). The experiment is described as follows: Inhibition of tubulin polymerization. The experiment is classed as functional. In short, it runs like this: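 Bovine brain tubulin 1.0 mg/mL (10 μM) with 1.0 M repurified monosodium glutamate, 1.0 mM MgCl2, 4% DMSO and drug; preincubated 15 min at 37 °C, chilled, GTP added; turbidity at 350 nm after jump from 0 to 37 °C, followed 20 min.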

Experiment [8] relates to KM-20L2. The experiment is described as follows: Inhibition of in vitro cell growth which reduces cell growth to level at start of experiment in colon KM-20L2 cell line. The experiment is classed as functional, Homo sapiens.
Experiment [9] deals with SF-539. The experiment is described as follows: Inhibition of in vitro cell growth which reduces cell growth to level at start of experiment in CNS SF-539 cell line. The class given is functional, Homo sapiens.
In experiment [10] the test system is COLO 205. The experiment is described as follows: Inhibition of in vitro cell growth which reduces cell growth to 50% of level at start of experiment in colon COLO-205 cell line. The class given is functional, Homo sapiens. In short, it runs like this:
(§2)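 NCI in vitro disease-oriented screen across about 60 human tumour cell lines. The value is the LC50-type level: the drug concentration that cuts cell number to 50% of the count at the start of the experiment. Values are averages of 2 assays.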

The test system of experiment [11] is KM-20L2. The experiment is described as follows: Inhibition of in vitro cell growth which reduces cell growth to 50% of level at start of experiment in colon KM-20L2 cell line. The class given is functional, Homo sapiens. An outline of the steps:
as §2

For experiment [12], the system named is COLO 205. The experiment is described as follows: Inhibition of in vitro cell growth which reduces cell growth to level at start of experiment in colon COLO-205 cell line. The experiment is classed as functional, Homo sapiens.
Experiment [13] has as its system SF-539. The experiment is described as follows: Inhibition of in vitro cell growth which reduces cell growth to 50% of level at start of experiment in CNS SF-539 cell line. The experiment is classed as functional, Homo sapiens. In short, it runs like this:
as §2

In experiment [14] the test system is HCC 2998. The experiment is described as follows: Inhibition of in vitro cell growth which reduces cell growth to 50% of level at start of experiment in colon HCC2998 cell line. The experiment is classed as functional, Homo sapiens. In short, it runs like this:
as §2

Experiment [15] relates to HT-29. The experiment is described as follows: Inhibition of in vitro cell growth which reduces cell growth to level at start of experiment in colon HT-29 cell line. The experiment is classed as functional, Homo sapiens.
For experiment [16], the system named is HCC 2998. The experiment is described as follows: Inhibition of in vitro cell growth which reduces cell growth to level at start of experiment in colon HCC2998 cell line. The experiment is classed as functional, Homo sapiens.
Experiment [17] has as its target T1, Tubulin (Bos taurus) (UniProt Q6B856+Q862L2+Q862F3). The experiment is described as follows: Percentage inhibition of colchicine binding(10:1 ratio of inhibitor: colchicine). The class given is protein assay. To be noted: concentration not given here.
Experiment [18] deals with HT-29. The experiment is described as follows: Inhibition of in vitro cell growth which reduces cell growth to 50% of level at start of experiment in colon HT-29 cell line. The class given is functional, Homo sapiens. In short, it runs like this:
as §2

Experiment [19] concerns the target T1, Tubulin (Bos taurus). The experiment is described as follows: Percentage inhibition of colchicine binding(1:1 ratio of inhibitor: colchicine). The experiment is classed as protein assay. To be noted: concentration not given here.

Converted amounts (≈) assume the structure as drawn.

The source of these data is ChEMBL document CHEMBL1126989, “Synthesis and cytotoxicity of 1,6,7,8-substituted 2-(4'-substituted phenyl)-4-quinolones and related compounds: identification as antimitotic agents interacting with tubulin” (J Med Chem, 1993).

Tubulin beta chain, sequence (Q6B856 whole entry): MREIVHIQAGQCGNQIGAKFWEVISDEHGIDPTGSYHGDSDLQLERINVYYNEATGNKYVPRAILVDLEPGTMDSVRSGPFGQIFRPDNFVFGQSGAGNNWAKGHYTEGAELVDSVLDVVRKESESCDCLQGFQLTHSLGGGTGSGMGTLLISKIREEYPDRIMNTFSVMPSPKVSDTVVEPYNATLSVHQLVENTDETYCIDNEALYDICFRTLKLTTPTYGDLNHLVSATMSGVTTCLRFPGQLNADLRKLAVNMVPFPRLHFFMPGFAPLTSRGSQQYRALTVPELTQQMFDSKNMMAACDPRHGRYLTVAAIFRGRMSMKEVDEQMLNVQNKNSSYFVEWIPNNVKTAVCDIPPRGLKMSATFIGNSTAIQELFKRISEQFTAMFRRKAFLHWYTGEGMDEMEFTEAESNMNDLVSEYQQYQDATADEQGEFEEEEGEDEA

What is called EC50 is the concentration needed to bring the measured effect to its halfway point. Broadly, the IC50 is the concentration that gives 50% inhibition. The low end stands for greater potency in that assay, the high end for weaker potency in that assay. Take `Oc1cc(-c2ccccc2)nc2ccc(F)cc12`: the EC50 in experiment [1] was below 0.01 µg/mL; in experiment [2] it was 0.53 µg/mL (≈ 2.22 µM); in experiment [3], 1.36 µg/mL (≈ 5.68 µM); in [4], below 0.01 µg/mL; in experiment [5] it was 0.08 µg/mL (≈ 0.334 µM); in experiment [6], 0.38 µg/mL (≈ 1.59 µM). The IC50 in experiment [7] was 3.3 µM.
On to `CCCOc1cc(-c2ccccc2)nc2ccccc12`, for which the EC50 is 4.5 µg/mL (≈ 17.1 µM) in experiment [1]; above 10 µg/mL in [3]; above 10 µg/mL in experiment [4]; 6.9 µg/mL (≈ 26.2 µM) in experiment [5]; above 10 µg/mL in [6].
`CS(=O)(=O)Oc1cc(-c2ccccc2)nc2ccccc12`: the EC50 in [1] is 2.8 µg/mL (≈ 9.35 µM); in [3] it was 5.6 µg/mL (≈ 18.7 µM); in [4], 6.04 µg/mL (≈ 20.2 µM); in [5] it was above 10 µg/mL; in experiment [6], 6.21 µg/mL (≈ 20.7 µM).
Turning to `Oc1ccc2nc(-c3ccccc3)cc(O)c2c1`, the EC50 in experiment [1] turned out to be 0.41 µg/mL (≈ 1.73 µM); in experiment [2], 3.92 µg/mL (≈ 16.5 µM); in experiment [3], 7.75 µg/mL (≈ 32.7 µM); in experiment [4], 0.83 µg/mL (≈ 3.5 µM); in experiment [5] it was 2.86 µg/mL (≈ 12.1 µM); in [6], 8.14 µg/mL (≈ 34.3 µM). Further, it took 16 µM to reach half-maximal inhibition in experiment [7] (IC50).
Broadly, the inhibition is the share of the control response that was lost under treatment. Consider `COc1ccc2nc(-c3ccccc3)cc(O)c2c1`, for which the TGI in experiment [8] is -5.9; in experiment [9], -6.2; in [12], -6.1; in experiment [15], -6.1; in experiment [16], -6.2. Further, the EC50 is 0.08 µg/mL (≈ 0.318 µM) in experiment [1]; 0.36 µg/mL (≈ 1.43 µM) in experiment [2]; 1 µg/mL (≈ 3.98 µM) in experiment [3]; 0.06 µg/mL (≈ 0.239 µM) in experiment [4]; 0.33 µg/mL (≈ 1.31 µM) in experiment [5]; 0.19 µg/mL (≈ 0.756 µM) in [6]. Also, the LC50 is reported as -4.4 in experiment [10]; -4.6 in experiment [11]; -4.4 in [13]; above -4 in [14]; above -4 in experiment [18]. Also, the inhibition in experiment [17] turned out to be 53%; in experiment [19], 8%. The compound further registered an IC50 in experiment [7] of 2.7 µM.
Regarding `COc1cccc2c(O)cc(-c3ccccc3)nc12`, the EC50 in [1] is 5.05 µg/mL (≈ 20.1 µM); in experiment [2], above 10 µg/mL; in experiment [3], 0.55 µg/mL (≈ 2.19 µM); in experiment [4] it was 7.68 µg/mL (≈ 30.6 µM); in experiment [5] it was above 10 µg/mL; in [6] it was 6.77 µg/mL (≈ 26.9 µM). The compound also came in with an IC50 in experiment [7] above 40 µM.
`CCCCOc1cc(-c2ccccc2)nc2ccccc12`: the EC50 in experiment [1] was 3.8 µg/mL (≈ 13.7 µM); in experiment [3], above 10 µg/mL; in experiment [4] it was above 10 µg/mL; in experiment [5] it was above 10 µg/mL; in experiment [6] it was above 10 µg/mL.
`CC(C)Oc1cc(-c2ccccc2)nc2ccccc12`: the EC50 in experiment [1] was 4.2 µg/mL (≈ 15.9 µM); in experiment [3], above 10 µg/mL; in experiment [4] it was above 10 µg/mL; in experiment [5], above 10 µg/mL; in experiment [6], above 10 µg/mL.
Turning to `c1ccc(COc2cc(-c3ccccc3)nc3ccccc23)cc1`, the concentration giving a half-maximal response (EC50) is 1.6 µg/mL (≈ 5.14 µM) in experiment [1]; above 10 µg/mL in [3]; above 10 µg/mL in experiment [4]; above 10 µg/mL in experiment [5]; above 10 µg/mL in [6].
`CN(C)CCOc1cc(-c2ccccc2)nc2ccccc12`: the EC50 in [1] is above 4 µg/mL; in experiment [3], above 10 µg/mL; in experiment [4] it was above 10 µg/mL; in experiment [5] it was above 10 µg/mL; in experiment [6], above 10 µg/mL.
For `Oc1cc(-c2ccccc2)nc2c(F)cccc12`, the EC50 is 0.53 µg/mL (≈ 2.22 µM) in experiment [1]; 0.38 µg/mL (≈ 1.59 µM) in experiment [2]; 0.04 µg/mL (≈ 0.167 µM) in experiment [3]; 0.67 µg/mL (≈ 2.8 µM) in experiment [4]; 0.78 µg/mL (≈ 3.26 µM) in experiment [5]; 0.61 µg/mL (≈ 2.55 µM) in [6]. The compound also came in with an IC50 in experiment [7] of 11 µM.
For `Cc1ccc2nc(-c3ccccc3)cc(O)c2c1`, the half-maximal effective concentration (EC50) in experiment [1] amounted to 0.55 µg/mL (≈ 2.34 µM); in [2], 0.53 µg/mL (≈ 2.25 µM); in [3], 0.9 µg/mL (≈ 3.83 µM); in [4], 0.72 µg/mL (≈ 3.06 µM); in [5], 0.49 µg/mL (≈ 2.08 µM); in [6] it was 0.53 µg/mL (≈ 2.25 µM).
Consider `Oc1ccc2c(O)cc(-c3ccccc3)nc2c1`, for which the EC50 in [1] is 0.55 µg/mL (≈ 2.32 µM); in experiment [2], 0.52 µg/mL (≈ 2.19 µM); in experiment [3] it was above 10 µg/mL; in experiment [4] it was 0.45 µg/mL (≈ 1.9 µM); in [5] it was 0.81 µg/mL (≈ 3.41 µM); in experiment [6], 0.81 µg/mL (≈ 3.41 µM). Besides, 3.4 µM corresponded to half-maximal inhibition in experiment [7] (IC50).
